What was measured:
MCF7 = experiment: Phototoxicity in human MCF7 cells assessed as reduction in cell viability preincubated for 4 hrs followed by irradiation with blue light at 2.5 J/cm2 and subsequent incubation for 18 hrs measured after 24 hrs post treatment by MTT assay; type: functional; conditions: for CC50: MCF7, light or radiation study, read-out: LD50 (the source's name)
Outline: (§1)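 Cells seeded ~5 × 10^4 per well, grown 48 h, washed with PBS, then 4 h with compound (five concentrations within 1–100 μM, triplicate, three untreated control wells per plate). Irradiated with blue light, peak ~420 nm, 2.5 J/cm². Medium replaced, cells kept a further 18 h. MTT read at A570 24 h after treatment; survival expressed as percentage of control. LD50 taken from two sets of experiments.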

KB [1] = experiment: Dark toxicity against human KB cells at 200 uM preincubated for 4 hrs followed by compound washout measured after 24 hrs by MTT assay; type: cell-based
Outline: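 Dark toxicity in KB cells: 200 μM compound for 4 h with no light, removed, cells kept 24 h. Viability by MTT (2 h, A570 after DMSO solubilisation), given as % of untreated controls. Triplicate.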

KB [2] = experiment: Phototoxicity in human KB cells assessed as reduction in cell viability preincubated for 4 hrs followed by irradiation with blue light at 2.5 J/cm2 and subsequent incubation for 18 hrs measured after 24 hrs post treatment by MTT assay; type: functional; conditions: for CC50: light or radiation study, read-out: LD50 (the source's name); outline: as §1
MCF7R = experiment: Phototoxicity in human doxorubicin resistant MCF7/R cells assessed as reduction in cell viability preincubated for 4 hrs followed by irradiation with blue light at 2.5 J/cm2 and subsequent incubation for 18 hrs measured after 24 hrs post treatment by MTT assay; type: functional; conditions: for CC50: light or radiation study, read-out: LD50 (the source's name); outline: as §1
[3] = Drug metabolism in human doxorubicin resistant MCF7/R cells assessed as formation of protoporphyrin 9 preincubated for 2 hrs followed by compound washout measured after 24 hrs by HPLC-based fluorescence analysis; type: ADME, cell-based; conditions: mcf7r
Outline: (§2)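 Cells given ALA or conjugate for 2 h at 37 °C, then fresh medium without compound. At 24 h, lysed in CelLytic (15 min, room temperature), scraped and spun 1800g for 10 min. Supernatant PpIX read by fluorescence at 405/635 nm and normalised per mg protein (BCA). Untreated blanks subtracted.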

[4] = Drug metabolism in human doxorubicin resistant MCF7/R cells assessed as formation of protoporphyrin 9 at 1 to 100 uM after 6 hrs by fluorescence spectrometer relative to ALA; type: ADME, cell-based; conditions: mcf7r
Outline: (§3)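 MCF-7R monolayers exposed 6 h at 37 °C to ALA, conjugates or ALA hexyl/octyl esters at 1–100 μM in serum-free medium. PpIX emission at 635 nm (405 nm excitation; spectra 600–750 nm) read in wells. Untreated controls subtracted; mean of triplicates in arbitrary units.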

KB [5] = experiment: Dark toxicity against human KB cells assessed as cell survival at 100 uM after 24 hrs by MTT assay; type: cell-based
[6] = Drug metabolism in human KB cells assessed as formation of protoporphyrin 9 preincubated for 2 hrs followed by compound washout measured after 24 hrs by HPLC-based fluorescence analysis; type: ADME, cell-based; outline: as §2
[7] = Drug metabolism in human KB cells assessed as protoporphyrin 9 formation at 500 uM preincubated for 1 hr at 4 degC followed by compound washout and subsequent incubation for 4 hrs at 37 degC by fluorescence spectrometer; type: ADME, cell-based
Outline: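 KB cells exposed 1 h to 500 μM prodrug in clear medium at either 4 °C or 37 °C, plates foil-wrapped. Compound then removed, PBS rinse, fresh medium, both plates 4 h at 37 °C. PpIX read in wells at 405/635 nm after subtracting untreated wells.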

[8] = Drug metabolism in human doxorubicin resistant MCF7/R cells assessed as formation of protoporphyrin 9 at 1 to 100 uM after 6 hrs by fluorescence spectrometer; type: ADME, cell-based; conditions: mcf7r
Outline: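 Cells seeded ~5 × 10^4 per well and grown 48 h, washed with PBS. Then 6 h at 37 °C with 1–100 μM prodrug in serum-free medium. PpIX fluorescence read with excitation 405 nm and emission 635 nm (scan 600–750 nm, 515 nm long-pass filter). Values are mean intensity in arbitrary units after subtracting no-prodrug control wells. Triplicate.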

[9] = Drug metabolism in human MCF7 cells assessed as formation of protoporphyrin 9 preincubated for 2 hrs followed by compound washout measured after 24 hrs by HPLC-based fluorescence analysis; type: ADME, cell-based; conditions: mcf7, 24 h; outline: as §2
[10] = Drug metabolism in human doxorubicin resistant MCF7/R cells assessed as formation of protoporphyrin 9 after 6 hrs by fluorescence spectrometer; type: ADME, cell-based; conditions: mcf7r; outline: as §3
[11] = Drug metabolism in human KB cells assessed as formation of protoporphyrin 9 at 50 uM after 2 to 24 hrs by fluorescence spectrometer; type: ADME, cell-based
Outline: (§4)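 KB monolayers (48 h after seeding ~5×10^4/well) washed, then given prodrug or ALA at 50 μM in serum-free medium at 37 °C. PpIX fluorescence read in wells at 2, 4, 6 and 24 h, excitation 405 nm, emission 635 nm. Untreated wells subtracted for autofluorescence; mean intensity in arbitrary units, triplicate.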

[12] = Drug metabolism in human KB cells assessed as formation of protoporphyrin 9 at 50 uM after 24 hrs by fluorescence spectrometer relative to ALA; type: ADME, cell-based; outline: as §4
[13] = Drug metabolism in human KB cells assessed as formation of protoporphyrin 9 at 100 uM after 6 to 24 hrs by fluorescence spectrometer; type: ADME, cell-based
Outline: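 Time course in KB cells at 37 °C after 100 μM conjugate, ALA, or 1:1 ALA + HPO mixture in serum-free medium. Well PpIX fluorescence read at 405 nm excitation / 635 nm emission, control autofluorescence subtracted, triplicate means.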

[14] = Drug metabolism in human doxorubicin resistant MCF7/R cells assessed as formation of protoporphyrin 9 at 50 uM after 6 hrs by fluorescence spectrometer; type: ADME, cell-based; conditions: mcf7r
Outline: (§5)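 MCF-7 or MCF-7R cells incubated 6 h at 37 °C with 50 μM conjugate, or with 50 μM ALA and HPO as a 1:1 mixture, in serum-free medium. PpIX fluorescence read in wells at 405/635 nm, untreated-well values subtracted, triplicate.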

[15] = Drug metabolism in human MCF7 cells assessed as formation of protoporphyrin 9 at 50 uM after 6 hrs by fluorescence spectrometer; type: ADME, cell-based; conditions: mcf7, 6 h; outline: as §5
KB [16] = experiment: Phototoxicity in human KB cells assessed as cell survival at 10 uM preincubated for 4 hrs followed by irradiation with blue light at 2.5 J/cm2 and subsequent incubation for 18 hrs measured after 24 hrs post treatment by MTT assay relative to control; type: functional; conditions: light or radiation study, read-out: Survival; outline: as §1
[17] = Prodrug conversion in human doxorubicin resistant MCF7/R cells assessed as accumulation of ALA at 100 uM after 2 hrs by HPLC-based fluorescence analysis relative to ALA; type: ADME, cell-based; conditions: mcf7r
Outline: (§6)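 KB or MCF-7R cells incubated 2 h with 100 μM ALA or conjugate, then extracted with CelLytic. Lysate ALA derivatised with acetylacetone/ethanol/water (15/45/40) plus 10% formaldehyde at 100 °C for 10 min. Analysed by C18 HPLC with fluorescence detection (excitation 370 nm, emission 460 nm) against spiked-lysate calibration. Normalised per mg protein.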

[18] = Prodrug conversion in human KB cells assessed as accumulation of ALA at 100 uM after 2 hrs by HPLC-based fluorescence analysis relative to ALA; type: ADME, cell-based; outline: as §6
KB [19] = experiment: Dark toxicity against human KB cells preincubated for 4 hrs followed by compound washout measured after 24 hrs by MTT assay; type: cell-based
Outline: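 KB cells seeded ~5×10^4/well, grown 48 h, PBS-washed, then exposed to compound for 4 h without irradiation. Medium replaced and cells kept a further ~24 h. Survival by MTT (1 mg/mL in EMEM, 2 h), formazan dissolved in DMSO, A570, expressed as % of untreated control wells. Triplicate wells.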

[20] = Dark toxicity against human KB cells assessed as cell survival at 100 uM after 4 hrs by MTT assay; type: cell-based; conditions: read-out: Survival
Outline: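 Cells seeded ~5 × 10^4 per well, grown 48 h, washed with PBS, then exposed to compound in medium for 4 h without irradiation. Incubation then continued for 24 h after prodrug removal. Viability by MTT (1 mg/mL, 2 h), formazan dissolved in DMSO, A570, expressed as percentage of untreated control wells on the same plate. Triplicate.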

[21] = Drug metabolism in human doxorubicin resistant MCF7/R cells assessed as formation of protoporphyrin 9 at 100 uM after 6 hrs by fluorescence spectrometer; type: ADME, cell-based; conditions: mcf7r; outline: as §3

Structure (SMILES)	Activity (MCF7)	CC50 (MCF7)	Activity (KB [1])	Activity (KB [2])	CC50 (KB [2])	Activity (MCF7R)	CC50 (MCF7R)	Drug metabolism [3]	Activity (KB [5])	Drug metabolism [6]	Drug metabolism [7]	Flu intensity [8]	Drug metabolism [9]	Drug metabolism [10]	Drug metabolism [11]	fold change (FC) [12]	Drug metabolism [13]	Drug metabolism [14]	Drug metabolism [15]	viability at 10 µM (KB [16])	further results
CC(O)c1c(O)c(=O)ccn1CCCCCCOC(=O)CCC(=O)CN.Cl (stereo unspecified)	Dose-dependent effect	16.6 µM	Non-Toxic	Dose-dependent effect	24.1 µM	Dose-dependent effect	8.4 µM	Metabolite_Detected	Non-Toxic	Metabolite_Detected	–	–	–	–	–	–	–	–	–	–	fold change (FC) [4]: > 10
CCc1c(O)c(=O)ccn1CCCCOC(=O)CCC(=O)CN.Cl	Dose-dependent effect	76.5 µM	Non-Toxic	Dose-dependent effect	65.1 µM	Dose-dependent effect	61.2 µM	–	Non-Toxic	–	Metabolite_Detected	2 to 25 a.u.	Metabolite_Detected	Dose-dependent effect	–	–	–	–	–	–	–
CNC(=O)c1c(O)c(=O)ccn1CCCCCCOC(=O)CCC(=O)CN.Cl	Dose-dependent effect	113 µM	Non-Toxic	Dose-dependent effect	108 µM	Dose-dependent effect	104 µM	–	Non-Toxic	–	–	–	–	–	–	–	–	–	–	–	Drug metabolism [8]: Metabolite_Notdetected
CCc1c(O)c(=O)ccn1CCCCCCCCCCCCOC(=O)CCC(=O)CN.Cl	Dose-dependent effect	12.9 µM	Non-Toxic	Dose-dependent effect	2.5 µM	Dose-dependent effect	5.5 µM	Metabolite_Detected	Non-Toxic	Metabolite_Detected	Metabolite_Detected	2 to 25 a.u.	Metabolite_Detected	Dose-dependent effect	Metabolite_Detected	9.2	Metabolite_Detected	Metabolite_Detected	Metabolite_Detected	< 6%	–
CCc1c(O)c(=O)ccn1CCCCCCOC(=O)CCC(=O)CN.Cl	Dose-dependent effect	13.4 µM	Non-Toxic	Dose-dependent effect	5.2 µM	Dose-dependent effect	8.1 µM	Metabolite_Detected	Non-Toxic	Metabolite_Detected	Metabolite_Detected	2 to 25 a.u.	Metabolite_Detected	Dose-dependent effect	–	–	Metabolite_Detected	Metabolite_Detected	Metabolite_Detected	–	fold change (FC) [4]: > 15
CCc1c(O)c(=O)ccn1CCCCCCCCOC(=O)CCC(=O)CN.Cl.Cl	Dose-dependent effect	10.9 µM	Non-Toxic	Dose-dependent effect	3.1 µM	Dose-dependent effect	4.2 µM	Metabolite_Detected	Non-Toxic	Metabolite_Detected	Metabolite_Detected	2 to 25 a.u.	Metabolite_Detected	Dose-dependent effect	Metabolite_Detected	8	Metabolite_Detected	Metabolite_Detected	Metabolite_Detected	< 6%	fold change (FC) [17]: 6; fold change (FC) [18]: 6
CCc1c(O)c(=O)ccn1CCCCCCCCCCOC(=O)CCC(=O)CN.Cl	Dose-dependent effect	8.1 µM	Non-Toxic	Dose-dependent effect	2.3 µM	Dose-dependent effect	3.9 µM	Metabolite_Detected	Non-Toxic	Metabolite_Detected	Metabolite_Detected	2 to 25 a.u.	Metabolite_Detected	Dose-dependent effect	Metabolite_Detected	10.2	Metabolite_Detected	Metabolite_Detected	Metabolite_Detected	< 6%	fold change (FC) [17]: 8; fold change (FC) [18]: 8
CCCCCCCCOC(=O)CCC(=O)CN	–	–	–	–	–	–	–	–	–	–	–	–	–	–	–	–	–	–	–	–	Activity (KB [19]): Toxic; viability at 4 h, 100 µM [20]: 14%
CCc1c(O)c(=O)ccn1CCOC(=O)CCC(=O)CN.Cl	Dose-dependent effect	124 µM	Non-Toxic	Dose-dependent effect	115 µM	Dose-dependent effect	122 µM	–	Non-Toxic	–	–	–	Metabolite_Detected	–	–	–	–	–	–	–	Drug metabolism [21]: Metabolite_Notdetected

— ChEMBL document CHEMBL4049424, “Hydroxypyridinone and 5-Aminolaevulinic Acid Conjugates for Photodynamic Therapy” (J Med Chem, 2017)
